Measurements taken from the EternaBench riboswitch data.

Test system: MS2 coat protein
Assay: apparent Kd, MS2 coat protein; higher = weaker binding; RNA-MaP array; FMN 200 µM where present
Method in brief: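 Stalled E. coli RNA polymerase transcribed each design on Illumina sequencing-chip clusters. The clusters were titrated with SNAP-549-labelled MS2 coat protein, starting at 0.7 or 1.5 nM and doubling up to 3 µM, first without ligand and then with constant ligand, in 100 mM Tris-HCl pH 7.5, 80 mM KCl, 4 mM MgCl2, BSA, DTT, yeast tRNA and Tween-20. Green signal was normalised to red-channel RNA signal and to the control-cluster median Fmax. The apparent Kd is the median of filtered binding-curve fits made for each cluster.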

[1] = designed as: OFF switch for flavin mononucleotide, no ligand
[2] = ligand present: flavin mononucleotide, designed as: OFF switch for flavin mononucleotide
[3] = designed as: ON switch for flavin mononucleotide, no ligand
[4] = ligand present: flavin mononucleotide, designed as: ON switch for flavin mononucleotide

Sequence	apparent Kd [1] [nM]	apparent Kd [2] [nM]	apparent Kd [3] [nM]	apparent Kd [4] [nM]
AAUUAUUGAUGAGGAUAUUGUGGUGAAACACGACGAGAAGGCAUAUGUCACAUGAGGAUCACCCAUGUGAGCCUUGUGGAUAUA	52	112		
AACGCAGAAAUCGCAAUACAUGAGGAUCACCCAUGUAGAUCACAGGAUAUGGUCUAGUCAGUGGUCCAGAAGGGUGAUCAGAAC			66.4	38.6
CGUAACUGCAUAGGAUAUUGAUACAUGAGGAUCACCCAUGUUUUUCGGAUUAGAUAUAUACUUAGCAAGAAGGAUGGAGUUACG			9.58	6.57
GGGUACAUGGGAGGAUAUCAUGUAAAUACAUGAGGAUCACCCAUGUCGAUGGAGACAUCGGAGAUUGAGAAGGCCGAUGUACCG			21.1	37.8
AUUUAGUGAGGAUAUGUGGCUUCGAUCGUGAGAUCGAGGCUACAGAAGGCACAUGAGGAUCACCCAUGUUCCUU	13.2	55.9		
AUCCGGAAUGUUAGGAUAUCUUGGCGCCUGUGCUUGGAGAAGGGACAUGAGGAUCACCCAUGUCCUCUCGGAAA	13.1	14.9		
UUACCUUAUGAGAAGGCGAUCAUGAAACAUGAUCGAGGAUAUCAUGUAAACAUGAGGAUCACCCAUGUAUGGGUAUUAUGGUAU			96	23.9
CGUUAUAACGAGAAGGCUGUCUGCAGUCCAGACGGAGGAUAUCGAGAAGACAUGAGGAUCACCCAUGUACGCUGGUGUCUUCAU	25.4	189		
AUAAUUUUAUAUAUCAUUUUAAUCAGAAGGCAUAACAUGAGGAUCACCCAUGUAUAUUAUAGUUAUGAGGAUAUGAUUUGGUUA	11.6	10.9		
GUACUGUAGUGAGGAUAUACGAGAUCGAUAGAUCGGCGAUCCAUUUAUACAUGAGGAUCACCCAUGUAGAAGGCACUUCAGUAC	5.62	56.6		
UGAUCUUGUGUCAGGAUAUGCUGGUCUCCUCUCCAGCAGAAGGGACAUGAGGAUCACCCAUGUUCUCUCUUUUU	11	28.6		
GGGUGACAUGAGGAUCACCCAUGUCAGGAUAUGAUACUAUGUACUUCGGUACAUAGUAUCAGAAGGGACAUCCC	48.4	158		
CAGCACUGUCGAGAGGAUAUGCGGUGAUGGACAUGAGGAUCACCCAUGUUAGCGACAGCAUCACGGCAGAAGGCUCUACUGCUGC			13.2	12.2
UUUAUAAAGAUAGGAUAUUGUAUUAUAAUUAAAUAAGAAGGAUCACACAUGAGGAUCACCCAUGUAUGAGGAUCACCCAUGUAU	15.8	14.5		
CCGCGCAUAGGAUAUUAAUCUCACGACAUGAGGAUCACCCAUGUAACUCUGUGUGCGAUCUAAGAAGGGUGGGCUU	28.8	24		
CGUAUCGAAGAAGGAUAUCGCAACGACAGCUAGGGCUAUUCUCAACAUGAGGAUCACCCAUGUUGCGAGAAGGUCUGCUAUGCG	27.9	50.5		
UUUGUUGUUGUGAGGAUAUACUGUUUGUUUUGUUUGUAGAAGGUACAUGAGGAUCACCCAUGUUGGUUGUUUUU	26.4	25.1		
UAUCCACAUGAGGAUCACCCAUGUGAGGAUAUGUCCAUAUUCGGCAAAUCGGAUAUGGACAGAAGGCACACCGG	36.9	103		
UUCAGCUCGUGAGGAUAUACAUGUGCUGGAAACAGCACUAAUAGAAUCACAUGAGGAUCACCCAUGUAGAAGGCACGAGCUGAG	17.2	40.1		
GUCUUACAUGAGGAUCACCCAUGUGAGGAUAUCCCGGGCCCGGGCUUGCCCGGGCCCGGGAGAAGGCACAUGUU	32.2	99.4		
UGCUGGCAAGGAUAUACUCGGGAUGCUAGUCGCGCGGUUGCACAUGAGGAUCACCCAUGUAGAAGGUGUCUGUG	195	160		
CAAAACUGAGGAUAUACAUGAGGAUCACCCAUGUCCAAGGUCCUGGGCGGAUGCUGCUGUAGAAGGCGGAAAGA	22.4	32.4		
AUCAUCUUGUCAGGAUAUGCGUGUCAACGAAAGUAGACAAUCUUAAUAACAUGAGGAUCACCCAUGUAGAAGGGACGAGAUGAU	19.8	21		
UAUUGAUAAUAUUUUAACAUGAGGAUCACCCAUGUCGCUCGACAGGAUAUAUUUUAUUUGUUUAAGUAGAAGGGUCGCAGAUUU			117	103
GGGCCCGGAGGAUAUACAUGAGGAUCACCCAUGUACCCGGGCCCUAUUGGGUUUGGGUGUAGAAGGCCGGGCCC	15	15.3		
GGUGAAGCAGGAUAUGUGCCGAUAUACAUGAGGAUCACCCAUGUCAUGUAGGAACCGCGUAUAGAAGGGCUUCACC	39.2	67.1		
CUAGCAACAUGAGGAUCACCCAUGUAGGAUAUCGCUAUUGUAAUCAUGAAACAUGAUUACAAUAGCGAGAAGGACAUAUGCUAA	7.96	10.8		
CCUAAGGACACAGGAUAUAGCGUGGCGGCUGGACUCCAACGGCGAACGGCGCUAGAAGGGUGACCACAUGAGGAUCACCCAUGU			495	206

Sequence	apparent Kd [1] [nM]	apparent Kd [2] [nM]	apparent Kd [3] [nM]	apparent Kd [4] [nM]
UCAUGAUAUGUAGGAUAUCACUUUAAUUGAUUAAUAUAUGAAUAUAGAAUUUGAGAAGGACAUUUACAUGAGGAUCACCCAUGU	12.9	9.67		
GCGUCAGAAUUAAUUGUGACAGACAGAAGGCAAUAGUUCAUGUCAGACAUGAGGAUCACCCAUGUUGAGGAUAUGUAUUUACAC	6.05	6.29		
GCCAUGCUGGUGACGGAUAACACAUGAGGAUCACCCAUGUACAGAAGGCGGAAUUAGCGUAGGACCGAGGAUAUGUGCGUGAGG	30.8	42.3		
GAUCUGACAGGAUAUACAUGAGGAUCACCCAUGUACGAGCUAGCGAAAGCUAGCUCAGGUAGAAGGGUCAGAUC	12.3	16.4		
CAUUAACAUGAGGAUCACCCAUGUGAGGAUAUGAUAUUACUAGGACGGCUGUGAUCAAUCAGAAGGCACAUCUU	25	30		
CGUAUGGACAGAGGAUAUGCCGAUAGGAUCUACUAUCGAAGAAUCCUCACAUGAGGAUCACCCAUGUAGAAGGCUGUCCAUACU	8.15	36.3		
AUAAAACAUGAGGAUCACCCAUGUAAUAAGAACCGAGGAUAUGGAAAUAAUAAUAAUAAACCAGAAGGUGGUGAUC			146	326
UGGUACUAGGGAGGAUAUGUGAAGAUACAUGAGGAUCACCCAUGUUUAAGAAUGCCGAGAGGCAACUAGAAGGCCCUAGUACCU			8.5	5.65
UAACAUGUCCGAGGAUAUCUGGAAACAUUUUCAAGAGAAGGCGGACAUGAGGAUCACCCAUGUCUCUCCUCAUCAAAUCCAAGU	8.9	42.3		
GUUUCCAGAGGAUAUGCGAGGGUGUACCUCUAACAGCUCAAACAUGAGGAUCACCCAUGUAGAAGGCUGAUCAU	19.8	18.2		
UGGUACAAGGGAGGAUAUGGGAAGAUACAUGAGGAUCACCCAUGUUUAAGAAUGCCGAGAGGCAACUAGAAGGCCCUAGUACCU			506	20.4
AACCACCGCACGGACACGUCGAGUCAGGAUAUACAUGAGGAUCACCCAUGUGAAGGCCGGCUCAUGUAGAAGGGACAGGCGUUG	11.4	15.7		
ACUUAUAGAGGAUAUACAGUAUAUUACAUGAGGAUCACCCAUGUUCUUCAAUGUAUAUAUGUAGAAGGCUAAGGAA	206	541		
CUCAUGUGAGGAUAUGUGAUCUGCCUUCUAUGUAGAUGAUCACAGAAGGCACAUGAGGAUCACCCAUGUAGAUC	119	23.4		
UCAGAAGUCACAGGAUAUCCGGCGUAGCACACAGGAGAAGGGUGAUCACGAGCACAUGAGGAUCACCCAUGUGACAUUUGUGGG			53.6	27.5
GGUACUCAAAGAGUACCAAUACGAACAUGAGGAUCACCCAUGUAGGAUAUGAAAACGCCGGAGUAUCAGAAGGACAUGUGCCUA	12.6	21.3		
UACUUCCGAGGAUAUACAUGAGGAUCACCCAUGUGCUUCAGCAUCUAAUGAUGCAUGGGUAGAAGGCGGUAGUU	58.5	68.1		
GCCAUGUCAGGAUAUAAGCUGUUGCCGAACGGUCAACACAAUUAGAAGGGACAUGAGGAUCACCCAUGUCCGAG	18.5	20.3		
AAAAUCUAUUGAGGAUAUCGUUCUUAAAGAGAAUGAGAAGGCAAACAAUCAUGAGGACAUGAGGAUCACCCAUGUUGUGACCAU			19.9	10.3
CUCGUGUAAGGAUAUAUUGCAAUGACGAAAUUUGCCCUGAGAUAGAAGGUACAUGAGGAUCACCCAUGUGUCGG	45.5	92.2		
CAAAAGUAUAACAAUUUCAAGGCACAGGAUAUGAGUGUGCACAUGAGGAUCACCCAUGUUAUAACUUAGAAGGGUGACCAUUGC			427	368
AGAACAUGAGGAUCACCCAUGUAAAGGUCGGUCAAUAAGGGUGAGGAUAUGCUUAAAAUAAGGUAGCAGAAGGUGCUUGGUGCA			713	603
GCACAGGCAGGAUAUACAUGAGGAUCACCCAUGUGACCCUUGAAGUACUCGCGUACUCGUAGAAGGGCCUGUGC	177	302		
GGGUACAUCGGAGGAUAUCAUUUAAAUACAUGAGGAUCACCCAUGUCGAUGGAGACAUCGGAGAUUGAGAAGGCCGAUGUACCG			7.9	5.57
AGAUGAUGAUGUUAUCUUCGUCGGACAUGAGGAUCACCCAUGUAGGAUAUGCUACUCAAAGAGUAGCAGAAGGACAUGUAUCUU	25.4	113		
CUAGCCCAGCCCGCCUAGUUCGGGAGAAGGAGGAGACAUGAGGAUCACCCAUGUGGCCUUAUCUCCUAGGAUAUCCCGGCGGGA	5.56	21.6		
CGGUUACAAGGAUAUACAUGAGGAUCACCCAUGUCUCUCCGGGCGGAUCGAUAAUUUUGUAGAAGGUGUAAGGG	24.5	63.7		
